In ChEMBL document CHEMBL4689842, “EUbOPEN Chemogenomics Library wave 1” (2021):
Several values for one entry are separate records, joined by “and”; a condition that tells them apart may be missing. Identical values can stand only once.

Tested on: Fibroblast
Experiment: Multiplex assay against human fibroblast
Assay type: toxicity, cell-based
How it was run: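 Phenotypes for tubulin, mitochondrial mass and membrane permeability are expressed as per cents of healthy-nucleus cells. Cells were stained live at seeding with Hoechst33342, BioTracker Green Microtubule Cytoskeleton Dye, MitoTracker Red and Annexin V Alexa Fluor 680, then imaged after compound addition on a CQ1 microscope at 37°C and 5% CO2. Machine-learning gating in CellPathfinder separated Hoechst high-intensity objects from normal cells, divided normal cells by nuclear state (healthy, pyknosed, fragmented) and divided pyknosed cells into mitotic or apoptotic.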

[1] = 12 h, 1 µM, compound concentration 1 uM, replicate 1
[2] = 12 h, 1 µM, compound concentration 1 uM, replicate 2
[3] = 12 h, 10 µM, compound concentration 10 uM, replicate 1
[4] = 12 h, 10 µM, compound concentration 10 uM, replicate 2
[5] = 24 h, 1 µM, compound concentration 1 uM, replicate 1
[6] = 24 h, 1 µM, compound concentration 1 uM, replicate 2
[7] = 24 h, 10 µM, compound concentration 10 uM, replicate 1
[8] = 24 h, 10 µM, compound concentration 10 uM, replicate 2
[9] = 48 h, 10 µM, compound concentration 10 uM, replicate 1
[10] = 48 h, 10 µM, compound concentration 10 uM, replicate 2

How did the “Population Apoptotic (%)” value [1] turn out when `CCOC(=O)Nc1cc(-c2ccc(C)c(NS(C)(=O)=O)c2)nn2c(C)nnc12` was run?
The value was 75%.

And the “Population Fragmented Nuclei (%)” value [1]?
Its value is 30%.

What about the “Population Healthy Nuclei (%)” value [1] of the same molecule?
Its value is 44%.

What about the “Population Hoechst High Intensity Objects (%)” value [1] of the same molecule?
The value was 9%.

What about the “Population Membrane Permeable-Phenotype (%)” value [1] of the same molecule?
Its value is 9%.

What about the “Population Mitochondria Different-Phenotype (%)” value [1] of the same molecule?
The value was 9%.

What about the “Population Mitotic Cells (%)” value [1] of the same molecule?
The value was 24%.

And the “Population Normal (%)” value [1]?
Its value is 90%.

What about the “Population Pyknosed Nuclei (%)” value [1] of the same molecule?
Its value is 24%.

What about the “Population Tubulin-Different-Phenotype (%)” value [1] of the same molecule?
Its value is 10%.

What about the “Total Cell Count” value [1] of the same molecule?
The value was 184.

And the “Population Apoptotic (%)” value [2]?
Its value is 60%.

And the “Population Fragmented Nuclei (%)” value [2]?
Its value is 55%.

What about the “Population Healthy Nuclei (%)” value [2] of the same molecule?
Its value is 34%.

What about the “Population Hoechst High Intensity Objects (%)” value [2] of the same molecule?
Its value is 35%.

What about the “Population Membrane Permeable-Phenotype (%)” value [2] of the same molecule?
The value was 16%.

What about the “Population Mitochondria Different-Phenotype (%)” value [2] of the same molecule?
The value was 16%.

And the “Population Mitotic Cells (%)” value [2]?
The value was 40%.

And the “Population Normal (%)” value [2]?
The value was 64%.

And the “Population Pyknosed Nuclei (%)” value [2]?
The value was 9%.

And the “Population Tubulin-Different-Phenotype (%)” value [2]?
The value was 11%.

And the “Total Cell Count” value [2]?
Its value is 81.

What about the “Population Apoptotic (%)” value [3] of the same molecule?
Its value is 70% and 66%.

What about the “Population Fragmented Nuclei (%)” value [3] of the same molecule?
Its value is 30% and 28%.

And the “Population Healthy Nuclei (%)” value [3]?
The value was 45% and 56%.

What about the “Population Hoechst High Intensity Objects (%)” value [3] of the same molecule?
Its value is 15% and 13%.

And the “Population Mitochondria Different-Phenotype (%)” value [3]?
Its value is 9% and 14%.

What about the “Population Mitotic Cells (%)” value [3] of the same molecule?
The value was 29% and 33%.

What about the “Population Normal (%)” value [3] of the same molecule?
Its value is 84% and 86%.

What about the “Population Pyknosed Nuclei (%)” value [3] of the same molecule?
The value was 23% and 15%.

What about the “Total Cell Count” value [3] of the same molecule?
Its value is 84 and 231.

And the “Population Apoptotic (%)” value [4]?
The value was 50% and 40%.

And the “Population Healthy Nuclei (%)” value [4]?
The value was 86%.

What about the “Population Membrane Permeable-Phenotype (%)” value [4] of the same molecule?
The value was 9% and 0%.

And the “Population Mitotic Cells (%)” value [4]?
Its value is 50% and 60%.

And the “Population Normal (%)” value [4]?
The value was 77% and 97%.

What about the “Population Pyknosed Nuclei (%)” value [4] of the same molecule?
Its value is 2% and 5%.

And the “Total Cell Count” value [4]?
The value was 88 and 101.

And the “Population Apoptotic (%)” value [5]?
The value was 61%.

And the “Population Fragmented Nuclei (%)” value [5]?
The value was 31%.

What about the “Population Healthy Nuclei (%)” value [5] of the same molecule?
The value was 55%.

What about the “Population Hoechst High Intensity Objects (%)” value [5] of the same molecule?
Its value is 12%.

What about the “Population Membrane Permeable-Phenotype (%)” value [5] of the same molecule?
Its value is 12%.

And the “Population Mitochondria Different-Phenotype (%)” value [5]?
The value was 2%.

What about the “Population Mitotic Cells (%)” value [5] of the same molecule?
The value was 38%.

What about the “Population Normal (%)” value [5] of the same molecule?
Its value is 87%.

And the “Population Pyknosed Nuclei (%)” value [5]?
The value was 12%.

And the “Population Tubulin-Different-Phenotype (%)” value [5]?
The value was 2%.

And the “Total Cell Count” value [5]?
The value was 186.

And the “Population Apoptotic (%)” value [6]?
Its value is 50%.

What about the “Population Fragmented Nuclei (%)” value [6] of the same molecule?
Its value is 48%.

What about the “Population Healthy Nuclei (%)” value [6] of the same molecule?
Its value is 42%.

And the “Population Hoechst High Intensity Objects (%)” value [6]?
The value was 31%.

And the “Population Membrane Permeable-Phenotype (%)” value [6]?
Its value is 26%.

What about the “Population Mitochondria Different-Phenotype (%)” value [6] of the same molecule?
Its value is 5%.

What about the “Population Mitotic Cells (%)” value [6] of the same molecule?
Its value is 50%.

And the “Population Normal (%)” value [6]?
The value was 68%.

What about the “Population Pyknosed Nuclei (%)” value [6] of the same molecule?
The value was 8%.

And the “Population Tubulin-Different-Phenotype (%)” value [6]?
The value was 15%.

What about the “Total Cell Count” value [6] of the same molecule?
Its value is 66.

What about the “Population Apoptotic (%)” value [7] of the same molecule?
The value was 60% and 56%.

What about the “Population Fragmented Nuclei (%)” value [7] of the same molecule?
Its value is 22% and 18%.

And the “Population Healthy Nuclei (%)” value [7]?
The value was 47% and 66%.

And the “Population Hoechst High Intensity Objects (%)” value [7]?
Its value is 6% and 12%.

What about the “Population Membrane Permeable-Phenotype (%)” value [7] of the same molecule?
Its value is 22% and 8%.

What about the “Population Mitochondria Different-Phenotype (%)” value [7] of the same molecule?
The value was 6% and 4%.

And the “Population Mitotic Cells (%)” value [7]?
The value was 39% and 43%.

And the “Population Normal (%)” value [7]?
Its value is 94% and 88%.

And the “Population Pyknosed Nuclei (%)” value [7]?
The value was 29% and 15%.

What about the “Total Cell Count” value [7] of the same molecule?
Its value is 100 and 225.

What about the “Population Healthy Nuclei (%)” value [8] of the same molecule?
Its value is 46% and 90%.

What about the “Population Membrane Permeable-Phenotype (%)” value [8] of the same molecule?
The value was 3% and 0%.

And the “Population Mitochondria Different-Phenotype (%)” value [8]?
The value was 10% and 16%.

What about the “Population Mitotic Cells (%)” value [8] of the same molecule?
The value was 100% and 71%.

What about the “Population Normal (%)” value [8] of the same molecule?
Its value is 71% and 97%.

What about the “Total Cell Count” value [8] of the same molecule?
Its value is 88 and 137.

And the “Population Apoptotic (%)” value [9]?
The value was 54%.

What about the “Population Fragmented Nuclei (%)” value [9] of the same molecule?
The value was 30%.

What about the “Population Healthy Nuclei (%)” value [9] of the same molecule?
The value was 56%.

What about the “Population Hoechst High Intensity Objects (%)” value [9] of the same molecule?
The value was 16%.

And the “Population Membrane Permeable-Phenotype (%)” value [9]?
Its value is 16%.

What about the “Population Mitochondria Different-Phenotype (%)” value [9] of the same molecule?
The value was 0%.

What about the “Population Mitotic Cells (%)” value [9] of the same molecule?
Its value is 45%.

And the “Population Normal (%)” value [9]?
The value was 83%.

And the “Population Pyknosed Nuclei (%)” value [9]?
Its value is 12%.

And the “Population Tubulin-Different-Phenotype (%)” value [9]?
Its value is 8%.

What about the “Total Cell Count” value [9] of the same molecule?
The value was 105.

And the “Population Apoptotic (%)” value [10]?
The value was 100%.

What about the “Population Fragmented Nuclei (%)” value [10] of the same molecule?
The value was 18%.

What about the “Population Healthy Nuclei (%)” value [10] of the same molecule?
The value was 80%.

What about the “Population Hoechst High Intensity Objects (%)” value [10] of the same molecule?
Its value is 10%.

And the “Population Membrane Permeable-Phenotype (%)” value [10]?
The value was 2%.

And the “Population Mitochondria Different-Phenotype (%)” value [10]?
The value was 1%.

And the “Population Mitotic Cells (%)” value [10]?
Its value is 0%.

And the “Population Normal (%)” value [10]?
Its value is 89%.

And the “Population Pyknosed Nuclei (%)” value [10]?
The value was 0%.

And the “Population Tubulin-Different-Phenotype (%)” value [10]?
The value was 1%.

What about the “Total Cell Count” value [10] of the same molecule?
The value was 114.

`CN1CCN(Cc2cc(NC(=O)c3ccc4c(c3)CN(c3ccccc3)CC4)cc(C(F)(F)F)c2)CC1` was tested. Which “Population Apoptotic (%)” value [1] did it give?
The value was 72% and 64%.

And the “Population Fragmented Nuclei (%)” value [1]?
The value was 42% and 27%.

What about the “Population Healthy Nuclei (%)” value [1] of the same molecule?
The value was 43% and 53%.

What about the “Population Hoechst High Intensity Objects (%)” value [1] of the same molecule?
Its value is 27% and 18%.

And the “Population Membrane Permeable-Phenotype (%)” value [1]?
The value was 4% and 12%.

What about the “Population Mitochondria Different-Phenotype (%)” value [1] of the same molecule?
Its value is 6% and 7%.

And the “Population Mitotic Cells (%)” value [1]?
The value was 27% and 35%.

What about the “Population Normal (%)” value [1] of the same molecule?
Its value is 72% and 81%.

What about the “Population Pyknosed Nuclei (%)” value [1] of the same molecule?
Its value is 14% and 19%.

What about the “Population Tubulin-Different-Phenotype (%)” value [1] of the same molecule?
The value was 30% and 14%.

What about the “Total Cell Count” value [1] of the same molecule?
Its value is 315 and 180.

And the “Population Apoptotic (%)” value [2]?
Its value is 75% and 40%.

And the “Population Fragmented Nuclei (%)” value [2]?
Its value is 55% and 53%.

And the “Population Healthy Nuclei (%)” value [2]?
The value was 37% and 39%.

What about the “Population Hoechst High Intensity Objects (%)” value [2] of the same molecule?
The value was 36% and 35%.

What about the “Population Mitochondria Different-Phenotype (%)” value [2] of the same molecule?
The value was 13% and 31%.

What about the “Population Mitotic Cells (%)” value [2] of the same molecule?
The value was 25% and 60%.

What about the “Population Normal (%)” value [2] of the same molecule?
Its value is 63% and 64%.

And the “Population Pyknosed Nuclei (%)” value [2]?
The value was 6%.

And the “Total Cell Count” value [2]?
Its value is 92 and 114.

What about the “Population Apoptotic (%)” value [5] of the same molecule?
The value was 74% and 57%.

What about the “Population Fragmented Nuclei (%)” value [5] of the same molecule?
Its value is 33% and 27%.

And the “Population Healthy Nuclei (%)” value [5]?
The value was 52% and 58%.

And the “Population Hoechst High Intensity Objects (%)” value [5]?
Its value is 41% and 15%.

What about the “Population Membrane Permeable-Phenotype (%)” value [5] of the same molecule?
The value was 6% and 4%.

And the “Population Mitochondria Different-Phenotype (%)” value [5]?
Its value is 25% and 10%.

And the “Population Mitotic Cells (%)” value [5]?
Its value is 25% and 42%.

What about the “Population Normal (%)” value [5] of the same molecule?
The value was 58% and 84%.

And the “Population Pyknosed Nuclei (%)” value [5]?
The value was 14% and 13%.

And the “Total Cell Count” value [5]?
The value was 365 and 178.

What about the “Population Apoptotic (%)” value [6] of the same molecule?
The value was 100% and 40%.

And the “Population Fragmented Nuclei (%)” value [6]?
The value was 57% and 61%.

What about the “Population Healthy Nuclei (%)” value [6] of the same molecule?
The value was 33% and 32%.

And the “Population Hoechst High Intensity Objects (%)” value [6]?
Its value is 39% and 37%.

And the “Population Membrane Permeable-Phenotype (%)” value [6]?
The value was 21% and 12%.

And the “Population Mitochondria Different-Phenotype (%)” value [6]?
Its value is 15% and 16%.

And the “Population Normal (%)” value [6]?
Its value is 60% and 62%.

What about the “Population Pyknosed Nuclei (%)” value [6] of the same molecule?
The value was 8% and 6%.

And the “Population Tubulin-Different-Phenotype (%)” value [6]?
The value was 21% and 48%.

What about the “Total Cell Count” value [6] of the same molecule?
Its value is 93 and 124.
